Source: ChEMBL document CHEMBL4842315, “Discovery and mechanism of action studies of 4,6-diphenylpyrimidine-2-carbohydrazides as utrophin modulators for the treatment of Duchenne muscular dystrophy” (Eur J Med Chem, 2021)
Active and inactive are the calls of the source. The calls are words filed in the database; no cut-off is given here.

System: Myoblast
Assay: Upregulation of AhR gene expression in DMD disease mouse model myoblasts expressing H2K-mdx utrnA-firefly luciferase assessed as fold increase in AhR mRNA at 30 uM by qRT-PCR analysis relative to control
Details: not given

Row | SMILES | fold change (FC)
1 | CCS(=O)(=O)c1ccc2oc(-c3ccc4ccccc4c3)nc2c1 [EZUTROMID] | inactive

System: not listed separately
Assay: Apparent permeability of the compound across apical to basolateral side in human Caco-2 cells
Type: ADME, cell-based
Details: read-out: permeability

Row | SMILES | Papp A→B
2 | NNC(=O)c1nc(-c2ccccc2)cc(-c2ccccc2)n1 | 30.7 ×10⁻⁶ cm/s

System: not listed separately
Assay: Upregulation of utrophin gene expression in DMD disease mouse model myoblasts expressing H2K-mdx utrnA-firefly luciferase assessed as fold increase in utrophin mRNA at 30 uM by qRT-PCR analysis relative to control
Type: functional, Myoblast
Details: not given

Row | SMILES | fold change (FC)
3 | NNC(=O)c1nc(-c2ccccc2)cc(-c2ccccc2)n1 | 1.6

System: not listed separately
Assay: Upregulation of utrophin gene expression in mouse myoblasts expressing LUmdx and firefly luciferase assessed as activation of utrophin promoter at 0.1 to 50 uM by cell-based reporter assay relative to control
Type: functional, Myoblast
Details: dose 0.1-50 µM
Method in brief: (§1)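 Immortalised myoblasts derived from the LUmdx mouse carry a utrophin promoter–firefly luciferase reporter, and promoter activation is read as luciferase signal. During screening, hits were counterscreened for firefly luciferase assay interference.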

Row | SMILES | fold change (FC)
4 | NNC(=O)c1nc(-c2ccccc2)cc(-c2ccccc2)n1 | 2

System: not listed separately
Assay: Upregulation of utrophin gene expression in mouse myoblasts expressing LUmdx and firefly luciferase assessed as activation of utrophin promoter by cell-based reporter assay
Type: functional, tissue-based, Myoblast
Details: Mus musculus, Myoblast; read-out: EC50
Method in brief: as §1

Row | SMILES | EC50
5 | COCCOc1ccc(-c2cc(-c3ccccc3)nc(C(=O)NN)n2)cc1 | 8.95 µM
6 | CCCOc1ccc(-c2cc(-c3ccccc3)nc(C(=O)NN)n2)cc1 | 5.62 µM
7 | C#CCOCCOc1ccc(-c2cc(-c3ccc(C4(C(F)(F)F)N=N4)cc3)nc(C(=O)NN)n2)cc1 | 20 µM
8 | CCOc1ccc(-c2cc(-c3ccccc3)nc(C(=O)NN)n2)cc1 | 2.71 µM
9 | NNC(=O)c1nc(-c2ccccc2)cc(-c2ccc(O)cc2)n1 | 1.57 µM
10 | COc1cccc(-c2cc(-c3cccc(OC)c3)nc(C(=O)NN)n2)c1 | 9.22 µM
11 | NNC(=O)c1nc(-c2cccc(F)c2)cc(-c2cccc(F)c2)n1 | > 10 µM
12 | NNC(=O)c1nc(-c2ccccc2)cc(-c2ccc(CO)cc2)n1 | 1.9 µM
13 | CC(=O)NCCOCCOc1ccc(-c2cc(-c3ccccc3)nc(C(=O)NN)n2)cc1 | 12.7 µM
14 | NNC(=O)c1nc(-c2ccccc2)cc(-c2ccccc2)n1 | 20.5 µM
15 | NNC(=O)c1nc(-c2ccccc2F)cc(-c2ccccc2F)n1 | 11 µM
16 | NNC(=O)c1nc(-c2ccc(C(F)(F)F)cc2)cc(-c2ccc(C(F)(F)F)cc2)n1 | > 10 µM
17 | NNC(=O)c1nc(-c2ccccc2)nc(-c2ccccc2)n1 | 8.98 µM
18 | C#CCOCCOc1ccc(-c2cc(-c3ccccc3)nc(C(=O)NN)n2)cc1 | 14.9 µM
19 | COCc1ccc(-c2cc(-c3ccccc3)nc(C(=O)NN)n2)cc1 | 4.65 µM
20 | CCCc1ccc(-c2cc(-c3ccccc3)nc(C(=O)NN)n2)cc1 | 4.54 µM
21 | NNC(=O)c1nc(-c2ccc(F)cc2)cc(-c2ccc(F)cc2)n1 | 12.8 µM
22 | COc1ccc(-c2cc(-c3ccccc3)nc(C(=O)NN)n2)cc1 | 2.28 µM
23 | COc1ccc(-c2cc(-c3ccc(OC)cc3)nc(C(=O)NN)n2)cc1 | 7.14 µM
24 | NNC(=O)c1nc(-c2ccccc2)cc(-c2ccc(C3(C(F)(F)F)N=N3)cc2)n1 | 7.22 µM

Same assay, conditions: myoblast

Row | SMILES | EC50
25 | N/N=C/c1nc(-c2ccccc2)cc(-c2ccccc2)n1 | Not Active
26 | O=C(O)c1nc(-c2ccccc2)cc(-c2ccccc2)n1 | Not Active
27 | O=C(NO)c1nc(-c2ccccc2)cc(-c2ccccc2)n1 | Not Active
28 | NNc1nc(-c2ccccc2)cc(-c2ccccc2)n1 | Not Active
29 | NNC(=O)c1nc(-c2ccccc2)cc(C2CCCCC2)n1 | Not Active
30 | Cc1cc(C)nc(C(=O)NN)n1 | Not Active
31 | CCCCOc1ccc(-c2cc(-c3ccccc3)nc(C(=O)NN)n2)cc1 | Not Active
32 | NNC(=O)Cc1nc(-c2ccccc2)cc(-c2ccccc2)n1 | Not Active
33 | COc1ccccc1-c1cc(-c2ccccc2OC)nc(C(=O)NN)n1 | Not Active
34 | NNC(=O)c1nc(-c2ccccc2)cc(-c2ccc(Oc3ccccc3)cc2)n1 | Not Active
35 | NNC(=O)c1nc(Oc2ccccc2)cc(-c2ccccc2)n1 | Not Active
36 | NNC(=O)c1nc(-c2cccc(C(F)(F)F)c2)cc(-c2cccc(C(F)(F)F)c2)n1 | Not Active
37 | NNC(=O)c1nc(-c2ccccc2C(F)(F)F)cc(-c2ccccc2C(F)(F)F)n1 | Not Active
38 | NC(=O)c1nc(-c2ccccc2)cc(-c2ccccc2)n1 | Not Active
39 | NNC(=O)c1cc(-c2ccccc2)nc(-c2ccccc2)n1 | Not Active
40 | NNC(=O)c1ncccn1 | Not Active
41 | NNC(=O)c1nc(-c2ccccc2)cc(-c2ccc(OCCOCc3ccccc3)cc2)n1 | Not Active
42 | C#CCOCCOc1ccc(-c2nc(C(=O)NN)nc(-c3ccc(C4(C(F)(F)F)N=N4)cc3)c2C)cc1 | Not Active
43 | COc1cc(-c2ccccc2)nc(C(=O)NN)n1 | Not Active
44 | NNC(=O)c1cc(-c2ccccc2)cc(-c2ccccc2)n1 | Not Active
45 | COC(=O)c1nc(-c2ccccc2)cc(-c2ccccc2)n1 | Not Active
46 | NNC(=O)c1cnc(-c2ccccc2)cc1-c1ccccc1 | Not Active
47 | Cc1c(-c2ccccc2)nc(C(=O)NN)nc1-c1ccccc1 | Not Active

System: Myoblast
Assay: Upregulation of utrophin gene expression in DMD disease mouse model myoblasts expressing H2K-mdx utrnA-firefly luciferase assessed as activation of utrophin promoter by cell-based reporter assay
Type: functional, tissue-based
Details: not given

Row | SMILES | Activity
48 | NNC(=O)c1nc(-c2ccccc2)cc(-c2ccccc2)n1 | inactive

System: not listed separately
Assay: Upregulation of utrophin gene expression in DMD disease mouse model myoblasts expressing H2K-mdx utrnA-firefly luciferase assessed as fold increase in utrophin mRNA at 3 uM by qRT-PCR analysis relative to control
Type: functional, Myoblast
Details: not given

Row | SMILES | fold change (FC)
49 | CCS(=O)(=O)c1ccc2oc(-c3ccc4ccccc4c3)nc2c1 [EZUTROMID] | 1.7
